From ChEMBL document CHEMBL1134465, “Synthesis and evaluation of pteroic acid-conjugated nitroheterocyclic phosphoramidates as folate receptor-targeted alkylating agents” (J Med Chem, 2001) come the findings set out here.

SMILES strings stand for the structures.

A short description of experiment [1]: In vitro growth inhibition of human breast adrenocarcinoma cell line, MDA-231 with over-expressed folate receptors in folate deficient medium. Type of experiment: functional. Particulars: MDA-MB-231. The method, boiled down:
(§1)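 Cells were incubated with drug for 72 h in folate-deficient medium. Drug from DMSO stock was added with final DMSO <1%. Five serial 10-fold dilutions were tested, top final concentration 100 μg/mL. Viable cells were estimated by MTT and IC50 was derived.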

The test system of another experiment is UMUC3. Nature of the experiment: In vitro growth inhibition of human tumor cell line, UMUC3. In kind it is functional, cell-based. The essentials:
(§2)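 Cells were seeded and grown 24 h at 37 °C in McCoy's 5A medium with 10% heat-inactivated FBS, penicillin 100 U/mL and streptomycin 100 μg/mL. Drug from DMSO stock was added in the same medium, with final DMSO <1%. Five serial 10-fold dilutions were tested, top final concentration 100 μg/mL.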

Experiment [2] relates to A549. Nature of the experiment: In vitro growth inhibition of human lung carcinoma cell line, A549 with low levels of folate receptors in folate deficient medium. In kind it is functional, cell-based. The essentials:
as §1

A further experiment deals with MIA PaCa-2. Nature of the experiment: In vitro growth inhibition of human tumor cell line, PACA2. Type of experiment: functional, cell-based. The essentials: as §2
Experiment [3] has as its system A498. Nature of the experiment: In vitro growth inhibition of human kidney carcinoma cell line, A498 with low levels of folate receptors in folate deficient medium. Type of experiment: functional, cell-based. The essentials: as §1
Another experiment has as its system PC-3. Nature of the experiment: In vitro growth inhibition of human tumor cell line, PC3. In kind it is functional, cell-based. The essentials: as §2
Experiment [4] is described as follows: In vitro growth inhibition of human ovarian carcinoma cell line, IGROV with over expressed folate receptors. Type of experiment: functional. The essentials: as §2
Experiment [5] concerns A498. Nature of the experiment: In vitro growth inhibition of human kidney carcinoma cell line, A498 with low levels of folate receptors. Type of experiment: functional, cell-based. The essentials:
as §2

Experiment [6] in a line: In vitro growth inhibition of human breast adrenocarcinoma cell line, MDA-231 with over-expressed folate receptors. Type of experiment: functional. Conditions: MDA-MB-231. The essentials:
as §2

The subject of a further experiment is HT-29. Nature of the experiment: In vitro growth inhibition of human tumor cell line, HT-29. In kind it is functional, cell-based. The essentials:
as §2

Experiment [7] in a line: In vitro growth inhibition of human ovarian carcinoma cell line, IGROV with over expressed folate receptors in folate deficient medium. In kind it is functional. The essentials:
as §1

The test system of experiment [8] is A549. Nature of the experiment: In vitro growth inhibition of human lung carcinoma cell line, A549 with low levels of folate receptors. In kind it is functional, cell-based. The essentials:
as §2

Experiment [9] is described as follows: In vitro growth inhibition of human breast adrenocarcinoma cell line, MDA-231 with over expressed folate receptors. Type of experiment: functional. Particulars: MDA-MB-231. The essentials:
as §2

In the case of `Nc1nc(O)c2nc(CNc3ccc(C(=O)NC(CCCCNP(=O)(OCc4ccc([N+](=O)[O-])o4)N(CCBr)CCBr)C(=O)O)cc3)cnc2n1` (stereo unspecified), the IC50 – broadly, the concentration at which inhibition is half-maximal – in [1] is 3.6 µM; in the experiment on UMUC3, 5.2 µM; in the experiment on A549 [2], 23 µM; with MIA PaCa-2 it was 16 µM; with A498 [3] it was 19 µM; in the experiment with PC-3, 11 µM. The IC50 in experiment [4] came out at 0.83 µM; with A498 [5], 11 µM; in experiment [6] it was 8 µM; with HT-29, 0.3 µM; in [7], 0.57 µM; with A549 [8], 11 µM.
Take `NC(CCCCNP(=O)(OCc1ccc([N+](=O)[O-])o1)N(CCCl)CCCl)C(=O)O` (stereo unspecified): the IC50 was determined as 0.62 µM with UMUC3; 2.4 µM in the experiment on MIA PaCa-2; 21 µM in the experiment with PC-3; 16 µM in [9]; 26 µM in the experiment on A498 [5]; 20 µM in the experiment on HT-29. In the experiment on A549 [8], this molecule registered an IC50 of 41 µM.
Turning to `CCCNP(=O)(OCc1ccc([N+](=O)[O-])o1)N(CCCl)CCCl` (stereo unspecified), the IC50 was found to be 0.72 µM in the experiment with UMUC3; 0.45 µM in the experiment with MIA PaCa-2; 2.3 µM in the experiment with PC-3; 1.9 µM in [9]; 1.4 µM with A498 [5]; 17 µM in the experiment with HT-29. The IC50 in the experiment with A549 [8] is 1.9 µM.
